Where two headings read alike, the source gives them in different places.
Legend:
[1] = biological target: T1, PhENR (Pyrococcus horikoshii, UniProt O58586); experiment: Biocatalytic transformations with PhENR; assay type: biochemical; conditions: for acceptance as substrate: substrate scope
Outline: (§1)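 Substrate (10 mM) was reduced with NADH or NADPH (15 mM) and enzyme in 50 mM buffer. The initial aerobic screen used Tris-HCl at pH 7, 8 or 9. Optimised anaerobic runs used degassed buffer under an Ar flush: 50 mM phosphate for TtENR, 50 mM Tris-HCl for PhENR, both pH 7, with NADPH. Mixtures were shaken 24 h at 30 °C, 120 r.p.m., then EtOAc-extracted. Conversion was read by achiral GC, e.e. by chiral GC or HPLC. One substrate was given in DMF (1% final).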

[2] = biological target: T2, TtENR (Thermus thermophilus, UniProt P83818); experiment: Biocatalytic transformations with TtENR; assay type: biochemical; conditions: for acceptance as substrate: substrate scope, Table 1
T2 sequence (P83818 1-178): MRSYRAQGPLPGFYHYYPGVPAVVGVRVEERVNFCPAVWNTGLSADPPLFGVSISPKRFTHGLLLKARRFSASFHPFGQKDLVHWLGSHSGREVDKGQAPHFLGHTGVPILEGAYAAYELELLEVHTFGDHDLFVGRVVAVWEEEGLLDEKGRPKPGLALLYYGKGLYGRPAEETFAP
Outline: as §1

[3] = biological target: T1, PhENR; experiment: UV-visible difference titration of ligands with PhENR; assay type: binding
Outline: (§2)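 UV–visible difference titrations at 25 °C in tandem cuvettes. Putative ligand (enones, enals, a quinone or a hydroxybenzaldehyde) was added both to enzyme solution in the sample cell and to 50 mM Tris-HCl pH 7.5 buffer in the reference cell. Spectral changes were followed as a function of ligand concentration.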

[4] = biological target: T2, TtENR; experiment: UV-visible difference titration of ligands with TtENR; assay type: binding
Outline: as §2

[5] = biological target: T2, TtENR; experiment: Stopped-flow reductive half reaction of TtENR; assay type: biochemical; conditions: monophasic, 37 °C, 100 mM Tris-HCl pH 7.4
Outline: (§3)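 Anoxic stopped-flow at 37 °C in a glove box, single-mixing mode. Enzyme was mixed with NADPH or NADH at 0.4–10.0 mM in 100 mM Tris-HCl pH 7.4, with nitrogen-flushed buffers. Flavin reduction was monitored as A458 change with a diode-array detector.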

[6] = biological target: yeast OYE; conditions: read-out: dissociation constant (Kd); cited from earlier work
[7] = system: yeast OYE; conditions: cited from earlier work; for rate of reduction of the flavin cofactor: biphasic kinetics
[8] = biological target: T2, TtENR; experiment: Stopped-flow reoxidation of reduced TtENR; assay type: biochemical; conditions: air-saturated buffer
Outline: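 Enzyme in 50 mM potassium phosphate pH 7.0 was reduced anoxically with sodium dithionite, and excess dithionite was removed on a desalting column inside a glove box. Reduced enzyme was mixed in single-mixing stopped-flow at 37 °C with substrate at various concentrations or with air-saturated buffer. FMN reoxidation was followed at A458 by diode array. Curves were fitted with a two-exponential function.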

[9] = biological target: T1, PhENR; experiment: Stopped-flow reductive half reaction of PhENR; assay type: biochemical; conditions: monophasic, 37 °C, 100 mM Tris-HCl pH 7.4
Outline: as §3

[10] = biological target: T2, TtENR; experiment: Steady-state turnover; assay type: biochemical; conditions: NADPH and dioxygen as substrates, 50 mM potassium phosphate pH 7.0, 75 °C

T1 sequence (O58586 whole entry): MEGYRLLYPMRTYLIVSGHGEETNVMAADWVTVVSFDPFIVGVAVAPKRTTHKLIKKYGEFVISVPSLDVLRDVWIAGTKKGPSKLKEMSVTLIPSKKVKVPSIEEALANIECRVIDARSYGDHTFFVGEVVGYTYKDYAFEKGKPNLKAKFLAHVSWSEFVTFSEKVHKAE

## CC1=CC(=O)CC(C)(C)C1=O [Compound 2a, 2,6,6-trimethylcyclohex-2-ene-1,4-dione]
[1]
  stereopreference compared with typical OYEs: inverted stereopreference
[1]; Table 1
  acceptance as substrate: good substrates
[2]
  stereopreference compared with typical OYEs: inverted stereopreference
  acceptance as substrate: good substrates

## O=Cc1ccc(O)cc1 [pHB, p-hydroxybenzaldehyde]
[3]
  Kd: 36 µM
[4]
  Kd: 25 µM

## CC1CC(=O)N(c2ccccc2)C1=O (racemic) [Compound 5b, rac-N-phenyl-2-methylsuccinimide]
[1]
  stereopreference compared with typical OYEs: inverted stereopreference
[1]; Table 1
  acceptance as substrate: good substrates
[2]
  stereopreference compared with typical OYEs: inverted stereopreference
  acceptance as substrate: good substrates

## NC(=O)C1=CN([C@@H]2O[C@H](COP(=O)(O)OP(=O)(O)OC[C@H]3O[C@@H](n4cnc5c(N)ncnc54)[C@H](O)[C@@H]3O)[C@@H](O)[C@H]2O)C=CC1 [NADH]
[5]
  reductive rate (kred): 0.25 s⁻¹

## CC/C=C(\C)C=O [Compound 3a, (E)-2-methylpent-2-enal]
[1]; Table 1
  conversion: full conversion
  acceptance as substrate: good substrates
[2]
  acceptance as substrate: good substrates

## O=C1C=CCCC1 [Compound 1a, 2-Cyclohexen-1-one]
[6]
  Kd: 32 µM
[3]
  Kd: 76000 µM
[4]
  Kd: 40000 µM
[1]; Table 1
  acceptance as substrate: accepted but at lower conversion rates
[7]
  oxidative rate kox: 102 s⁻¹
[2]
  acceptance as substrate: accepted but at lower conversion rates

## O=C1C=CC(=O)C=C1 [1,4-benzoquinone]
[3]
  Kd: 1800 µM
[4]
  Kd: 580 µM

## O=O [dioxygen]
[8]
  kox, reoxidation of the cofactor: 57 s⁻¹

## CC(C)=CCCC(C)=CC=O (mixture of isomers) [Compound 4a, citral]
[1]; Table 1
  acceptance as substrate: good substrates
[2]
  acceptance as substrate: good substrates

## NC(=O)C1=CN([C@@H]2O[C@H](COP(=O)(O)OP(=O)(O)OC[C@H]3O[C@@H](n4cnc5c(N)ncnc54)[C@H](OP(=O)(O)O)[C@@H]3O)[C@@H](O)[C@H]2O)C=CC1 [NADPH]
[5]
  reductive rate (kred): 0.15 s⁻¹
[9]
  reductive rate (kred): 0.06 s⁻¹
[7]; first printed rate
  rate of reduction of the flavin cofactor: 1.18 s⁻¹
[7]; second printed rate
  rate of reduction of the flavin cofactor: 0.3 s⁻¹
[10]
  turnover rate kcat: 0.36 s⁻¹
[10]; read-out: KM(NADPH)
  Km: 50 µM

Reference: publication PMC4083419 (Nature Communications, 2014)
